# Compounds with a hit are over-represented: about 1.7% of the library has one in this group of screens.
# HNF4A DNA FP: change in binding of human HNF4A to DNA, primary screen, biochemical, fluorescence polarization, FITC-DNA. 1 h. hit rate 0.3% among 360,000. activity change, % at 10 µM. Hepatocyte nuclear factor 4-alpha (Homo sapiens), P41235; in the data active = activity change above about 30%, passing the limit was not always enough
# Target sequence (P41235 whole entry, looked up): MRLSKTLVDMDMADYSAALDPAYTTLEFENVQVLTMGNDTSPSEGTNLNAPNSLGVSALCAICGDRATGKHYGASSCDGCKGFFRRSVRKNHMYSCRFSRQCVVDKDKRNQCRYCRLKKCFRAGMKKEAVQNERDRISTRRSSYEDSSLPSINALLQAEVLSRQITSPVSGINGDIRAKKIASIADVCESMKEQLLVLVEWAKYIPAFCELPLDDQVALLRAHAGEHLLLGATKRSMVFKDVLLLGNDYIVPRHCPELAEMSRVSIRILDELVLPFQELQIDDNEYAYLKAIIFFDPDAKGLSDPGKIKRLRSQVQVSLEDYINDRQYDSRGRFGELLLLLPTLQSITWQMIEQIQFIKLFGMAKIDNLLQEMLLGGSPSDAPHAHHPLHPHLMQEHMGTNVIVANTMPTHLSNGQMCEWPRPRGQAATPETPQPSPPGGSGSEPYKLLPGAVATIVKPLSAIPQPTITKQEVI
# NR1D1 modulator: modulators of Rev-erb alpha DNA binding, primary screen, biochemical, FITC-DNA, fluorescence polarization, uHTS; Nuclear receptor subfamily 1 group D member 1 (Homo sapiens), P20393; Rev-erbα–FITC-DNA binding, 90 min; activity, % at 10 µM; hit rate 0.79% among 370,000;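 active = activity above about 14%, limit read from the data; passing the limit was not always enough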
# CSN deneddyl inh: inhibitors of CSN-mediated cullin deneddylation, primary screen, biochemical, fluorescence polarization, uHTS; Purified CSN, SCF-Nedd8-OG deneddylation; inhibition, % at 12.5 µM; hit rate 0.38% among 360,000; AID 651999, 2013;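 active = pattern-corrected inhibition above about 35%, with an unprinted fluorescence ratio check between 0.5 and 1.5, limit read from the data, passing the limit was not always enough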
#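 Material: purified human Csn5 enzyme expressed in HEK293T cells / Medium: Tris buffer pH 7.5, NaCl, DTT, Tween-20, trehalose, ovalbumin / Compound dosing: 12.5 µM single point / Schedule: 90 min incubation of compound, enzyme and substrate at room temperature / Signal: fluorescence polarization of the substrate / Control set: no-enzyme wells high, enzyme-with-substrate wells low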
# TPT1 inhibitor: Candida albicans TPT1 enzyme inhibitors, primary screen, biochemical, fluorescence polarization | AID 1962, 2009 | tRNA 2'-phosphotransferase TPT1 (Candida albicans SC5314) | inhibition, % at 5 µM | hit rate 0.81% among 300,000 | recombinant caTPT1, FP RNA substrate dephosphorylation;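 active = inhibition above the mean of all tested compounds plus 3 SD, set per screening campaign, cut at about 24% in these data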
# A number is an active result; . = inactive; / = no result given.
SMILES,HNF4A DNA FP,NR1D1 modulator,CSN deneddyl inh,TPT1 inhibitor
S=c1[nH]nc(C2CCCCC2)n1/N=C/c1ccc(Br)s1,35,.,.,.
Cc1ccc(Cn2ccc(NC(=O)c3cc(-c4ccco4)on3)n2)cc1,.,.,52,.
O=C(NC(=S)Nc1ccccn1)c1cncc(Br)c1,66,.,.,.
Cc1ccc(S(=O)(=O)N2[C@@H](c3ccc(Cl)cc3)C(C(=O)OC(C)(C)C)=CC[C@H]2c2ccc(Cl)c(Cl)c2)cc1,.,.,144,/
Brc1ccccc1C1Cc2nnccc2CN1 (centres undefined),/,.,/,/
Cc1nc2nc(SCC(=O)NCCCN3CCCCCC3)nn2c(C)c1Cc1ccccc1,68.3,.,88.0,.
Cc1ccc(C(=O)Nc2nc(-c3ccco3)c(-c3ccco3)s2)o1,.,.,.,/
OCc1ccccc1OCc1ccccc1,/,.,/,/
COc1ccccc1-[n+]1c(C)cc(/C=C2\Sc3ccccc3N2C)cc1C,55,.,.,123
CCOC(=O)C1=C(CSc2nc(-c3ccccc3)ccc2C#N)OC(N)=C(C#N)C1c1ccc(OC)cc1 (centres undefined),39,.,.,.
COc1ccc2cc(C(=O)Nc3ccc(F)cc3)sc(=O)c2c1OC,.,.,41,.
CCCC1CCC2(CC1)CCC2OC(=O)Nc1ccc2c(c1)OCO2 (centres undefined),/,.,/,/
CC1(C)CC(=O)C=C(c2ccccc2F)C1=O,/,.,/,/
Cc1ccc(-n2c(C)cc(/C=C3\SC(=O)NC3=O)c2C)cc1,.,.,.,.
Cc1nc(N)c(C#N)c(-c2ccccc2)c1C,.,.,.,.
CCOC(=O)CSc1nnc(CSc2nc3sc4c(c3c(=O)[nH]2)CCCC4)n1-c1ccccc1,34,.,.,.
CCc1cc2c(nc1CC)CCCN2S(=O)(=O)c1ccc(C)cc1,/,.,/,/
CCC(=O)Oc1ccc(C(=O)Nc2ccc3c(c2)C(=O)N(C2CCCCC2)C3=O)cc1,38.7,.,.,.
CCN/C=C(\C#N)S(=O)(=O)c1ccc(Br)cc1,.,.,100,.
Cc1csc(NC(=O)c2cc(-c3ccco3)nc3ccccc23)n1,.,.,46,.
CCc1ccc(/C(C)=N/NC(=O)CNC(=O)/C=C/c2ccco2)cc1,.,/,38,.
COc1cc(NC(=O)c2cccs2)c(C(=O)OCC(=O)c2cc(C)n(-c3ccccc3)c2C)cc1OC,.,.,.,.
COc1ccc(-c2csc(COC(=O)C(C)(C)C)n2)cc1,.,.,105,.
C=C1C2CCC(C2)C1(C)C (centres undefined),/,.,/,/
CCCCOc1ccc(C(=O)NC2CCCCN(C)C2=O)cc1 (centres undefined),/,.,/,/
SMILES,HNF4A DNA FP,NR1D1 modulator,CSN deneddyl inh,TPT1 inhibitor
CCCCCCc1cc2cc(C(=O)NCc3ccccc3)c(=N)oc2cc1O,.,.,54,.
COc1ccc(/C=C2/SC(=S)N(NS(=O)(=O)c3ccccc3)C2=O)cc1,.,.,.,.
CCC[C@H](/C=C/C(=O)OC(C)(C)C)Sc1ccc(N)cc1,/,.,/,/
Cc1ccc(S(=O)(=O)N2C[C@H]3[C@H]4C(=O)N(C5CCCCC5)C(=O)[C@H]4CC(=O)[C@H]3[C@@H]2c2ccccc2Cl)cc1,.,.,35.8,/
CC1=C(C(=O)c2ccccc2)C(c2ccc(O)cc2)NC(=S)N1 (centres undefined),.,.,.,.
O=C1CCCCC1Sc1nnc(Nc2ccccc2)s1 (centres undefined),.,.,45,.
CC(=O)O[C@]1(C(C)=O)CCC2C3C[C@H](C)C4=CC(=O)CC[C@]4(C)C3CC[C@@]21C (some centres undefined),/,.,/,/
Cc1cc(-n2c(=O)[nH]c(=O)n(C)c2=O)ccc1Oc1ccc(S(=O)(=O)C(F)(F)F)cc1,/,.,/,/
